Source: PubChem BioAssay
Only some compounds are listed: those with a hit (about 2.7% of all), similar ones and a draw of the others.
CHO parental Ca = counter-screen for OX1R antagonists: effect in parental CHO cells; parental CHO-K1, ATP-induced calcium, Fluo-8 fluorescence; inhibition, % at 5.6 µM; 330,000 tested, 0.63% active; AID 463079;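 active = inhibition above that plate's mean sample inhibition plus 3 SD, cut at about 26% in these data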;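 note: 0% = ATP-challenged DMSO wells and 100% = DMSO wells without ATP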
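test system = CHO parental line | reagent = ATP stimulus | measured by = intracellular calcium via Fluo-8 no-wash fluorescent dye | control set = ATP and no-ATP DMSO wells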
OX1R antag-1 = human HCRTR1 antagonism | O43613 | CHO/OX1R cells, Fluo-8 calcium fluorescence, orexin A | inhibition, % at 5 µM | 330,000 tested, 0.43% active;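 active = inhibition above its plate's threshold, mean inhibition of all tested compounds on the plate plus 3 SD, cut at about 37% in these data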;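 note: 0% = orexin A challenge wells and 100% = SB-334867-A antagonist wells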
Target sequence (O43613 whole entry, looked up): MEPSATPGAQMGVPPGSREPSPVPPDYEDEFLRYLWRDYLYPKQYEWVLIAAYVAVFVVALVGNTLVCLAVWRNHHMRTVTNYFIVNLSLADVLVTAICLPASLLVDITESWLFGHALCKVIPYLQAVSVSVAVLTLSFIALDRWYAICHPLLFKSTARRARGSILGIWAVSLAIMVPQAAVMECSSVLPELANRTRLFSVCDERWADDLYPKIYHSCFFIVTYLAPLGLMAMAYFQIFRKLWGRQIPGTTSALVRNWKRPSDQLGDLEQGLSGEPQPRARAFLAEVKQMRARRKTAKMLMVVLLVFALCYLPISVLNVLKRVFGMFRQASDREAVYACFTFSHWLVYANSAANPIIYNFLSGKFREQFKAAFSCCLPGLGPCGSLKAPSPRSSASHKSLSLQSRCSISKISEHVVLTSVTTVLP
V1aR counter = activates human V1a receptor in oxytocin agonist counter-screen; P37288; CHO-V1R cells, Fluo-8 calcium fluorescence, agonist mode; 0% DMSO, 100% 3 nM vasopressin; activation, % at 3 µM; 320,000 tested, 0.25% active; AID 2797;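 active = activation above the mean activation of all tested compounds plus 3 SD, per screening run, cut at about 20% in these data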;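 note: signal is peak over basal fluorescence ratio across a 100 second FLIPR read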
OX1R antag-2 = antagonists of human orexin 1 receptor (OX1R). O43613. OX1R-expressing cells, FRET antagonist read-out. inhibition, % at 6.6 µM. 330,000 tested, 1.8% active; in the data active = inhibition mostly above about 38%, no sharp cut-off; inactive = mostly below about 40%;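 note: 0% = agonist challenge alone and 100% = reference antagonist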
OXTR ag = activates the human oxytocin receptor. CHO-OTR cells, Fluo-8 calcium fluorescence; normalized: DMSO 0%, oxytocin 100%. AID 2435. P30559. activation, % at 3 µM. 320,000 tested, 0.32% active;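 active = activation above the mean of all tested compounds plus 3 SD, cutoff set per screening run, cut at about 20% in these data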;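 note: peak over basal fluorescence ratio from a 100 s FLIPR kinetic read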
OXTR potentiator = potentiates the human oxytocin receptor response; activation, % at 3 µM; 320,000 tested, 0.061% active; CHO-OTR cells, Fluo-8 calcium fluorescence, potentiator mode; 0% = oxytocin EC15, 100% = EC100;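 active = activation above that plate's cutoff, the mean activation of tested compounds plus 3 SD, cut at about 6.6% in these data, passing the limit was not always enough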;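 note: 100% uses oxytocin at 75 nM as the full agonist control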
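Measured by – Fluo-8 calcium dye fluorescence · Test system – human OTR in CHO cells · Dosing – one concentration, 3.0 µM compound · Controls – EC15 oxytocin alone as 0%, 75 nM oxytocin as 100% · Evaluation – normalized max/min fluorescence ratio, % activation · Timing – 6 min pre-incubation, 100 s read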
* marks the source's active call; other numbers are inactive results; . = no result shown.

SMILES	CHO parental Ca	OX1R antag-1	V1aR counter	OX1R antag-2	OXTR ag	OXTR potentiator
CSCCC(NC(=O)/C(=C/c1ccc(F)cc1)NC(C)=O)C(=O)O (centres undefined)	16.8	1.8	0.7	-1.6	-0.1	-0.9
COc1ccc(-n2nc([N+](=O)[O-])c(=NCc3ccco3)n2O)cc1	7.0	0.6	0.2	43.3	-0.1	-5.0
Nc1ncncc1-c1ccc([N+](=O)[O-])cc1	-1.5	0.1	0.6	63.3*	0.5	-8.9
CC(NC(=O)c1cccc(F)c1)C1CC2CCC1C2 (centres undefined)	-28.5	-30.6	-2.4	2.6	-3.2	-0.4
O=C1CSc2ccc(C(=O)Nc3cccc(S(=O)(=O)Nc4ccc(Br)cc4)c3)cc2N1	33.9*	-2.7	2.0	15.1	-0.8	-11.3
COc1cc(CN(CC(C)C)S(=O)(=O)c2ccccc2Br)cc(OC)c1	-19.9	34.6	.	33.5*	.	.
CCc1ccccc1-n1ncc(C(=O)Nc2ccccc2OC)c1C	-11.0	-19.1	-1.1	6.0	-1.8	-9.1
Nc1nc(Nc2cccc(F)c2)nc2ccccc12	-9.0	3.0	-0.4	57.5*	-0.3	-11.4
COc1cccc(NC(=O)c2nnn(Cc3ccc(Br)cc3F)c2N)c1	20.6	32.7	29.0*	3.0	27.4*	-11.6
CNC1(C)[C@H]2CC[C@H](C2)C1(C)C (some centres undefined)	-1.8	-4.8	0.8	6.3	0.7	0.5
Cc1cccc(C(=O)NC2CCN(S(=O)(=O)c3ccc(F)cc3)CC2)c1	41.2*	16.1	-0.2	10.0	-1.7	-0.6
COc1ccc(N2CCN(C(=O)CSc3nnc(C)c(=O)[nH]3)CC2)cc1	36.7*	-4.7	0.4	-2.2	-0.7	-1.7
COc1ccccc1C(=O)Nc1nc(-c2ccc3c(c2)OCCO3)cs1	-10.8	-43.0	0.4	46.8*	1.7	-6.6
CCOC(=O)c1cnc2nc(C)[nH]n2c1=O	2.4	-1.4	1.4	4.2	0.8	-7.5
COc1ccc(C(=O)NC(=S)NNC(=O)c2ccc(C)cc2)cc1	49.2*	58.7*	108.1*	5.3	81.8*	-23.2
CN(Cc1cccnc1)C(=O)c1cc(COc2ccc3c(c2)CCCC3)on1	40.3*	25.0	10.4	27.7	11.4	-11.2
Cc1ccc2nc(NC(=O)c3ccccn3)sc2c1	27.2*	33.2	1.4	29.4	0.5	-6.0
OCCNCC(O)Cn1c2ccccc2c2ccccc21 (centres undefined)	-15.7	-4.7	-0.3	-10.5	1.1	-9.8
C=CCSc1nnc(-c2cc3c(-c4ccccc4)nn(C)c3s2)n1C	-29.4	-4.0	-1.3	74.9*	-1.4	-7.3
O=[N+]([O-])c1cccc(S(=O)(=O)N2CCCCC2c2cccnc2)c1 (centres undefined)	3.7	-23.6	1.3	24.5	-0.6	2.6
CCOc1ccccc1NC(=O)C1CCCCN1S(=O)(=O)c1ccc(F)cc1 (centres undefined)	-31.7	31.9	-0.7	52.9*	-1.9	-2.8
Cc1ccc(NC(=O)N2CCCC2C(=O)NCc2ccc(Cl)cc2)cc1 (centres undefined)	-22.5	-22.6	-0.7	4.2	-2.4	-0.9
COc1ccc(COCC(O)CN2CCC(CN3C(=O)c4cccc5cccc(c45)C3=O)CC2)cc1OC (centres undefined)	-26.7	-17.9	1.2	49.1*	-0.8	-13.4
O=C(COc1ccccc1)Nc1cccc2nsnc12	-22.4	-19.6	0.2	50.8	-2.3	-5.0
Cc1ccc2nc3nc(NCC4CCCO4)c(C(=O)NC4CCCCC4)cc3c(=O)n2c1 (centres undefined)	5.6	-13.4	-1.1	24.6	0.5	-3.0
SMILES	CHO parental Ca	OX1R antag-1	V1aR counter	OX1R antag-2	OXTR ag	OXTR potentiator
O=C1N=c2ccccc2=C1c1[nH]c(=S)[nH]c1O	5.1	-11.1	-0.1	43.0*	-1.8	4.8
CC1=CN(S(=O)(=O)c2ccc(C)cc2)C[C@@H]2c3ccccc3N(S(=O)(=O)c3ccc(C)cc3)[C@H]12	-13.1	-14.0	.	3.2	.	.
COc1cccc(CNC(=O)CCC2CCCN(C(=O)C3=CC(=O)CC(C)(C)O3)C2)c1 (centres undefined)	-17.8	-29.2	-0.6	36.8	-0.2	-6.8
COc1ccc(CCNC(=O)COC(=O)/C=C/c2ccc3c(c2)OCO3)cc1	32.5*	-21.3	3.4	20.0	1.0	-5.5
COc1ccc(C(C(=O)NC2CCCC2)N(C(=O)c2csnn2)C2CCCC2)cc1 (centres undefined)	-0.2	0.2	-0.3	5.7	0.1	-1.0
O=C1c2cccc3cccc(c23)C(=O)N1CCCn1ccnc1	-2.9	6.0	9.9	54.6*	-0.5	-9.2
CCOC(=O)c1cnc(SCC(=O)Nc2cc(OC)ccc2OC)nc1N	33.8*	39.4	8.0	70.9	15.8	-21.6
COc1ccccc1N1CCN(S(=O)(=O)c2cc(Br)cnc2N)CC1	-26.0	-31.6	1.5	10.7	-2.4	-8.8
CCOc1ccc(-c2nc(CSCC(=O)N3CCN(C(=O)c4ccco4)CC3)c(C)o2)cc1	-17.7	-30.1	4.6	6.0	0.9	-9.2
O=C(Nc1ccncc1)c1ccc(Cl)c(S(=O)(=O)N2CCc3ccccc32)c1	43.7*	34.3	9.2	49.6*	11.8	-16.9
CC/C(=N\Nc1ccc([N+](=O)[O-])cc1[N+](=O)[O-])c1ccc(O)cc1	2.7	-19.3	0.1	10.3	0.7	-3.9
Cc1cc(C)nc(-n2nc(C)c3c(C(F)(F)F)cc(=O)[nH]c32)n1	-9.4	-13.4	2.5	31.8	0.5	-9.0
O=C(Nc1cc(Sc2ccccn2)cc([N+](=O)[O-])c1)c1ccc([N+](=O)[O-])cc1	40.8*	44.3*	7.6	22.1	10.9	-18.5
CCCc1nc2nc(C)c(NS(=O)(=O)c3ccc([N+](=O)[O-])cc3)c(=O)n2[nH]1	-5.4	-53.9	-1.0	49.7*	-0.1	-11.2
O=C(CCNS(=O)(=O)c1cccc2nsnc12)NCc1ccccc1	-0.7	-16.5	2.4	76.6*	-0.6	-17.2
O=C(c1cccc(S(=O)(=O)N2CCCC2)c1)c1nnc(-c2ccncc2)o1	-1.9	-8.6	3.1	43.0*	1.4	-6.8
O=Nc1c(O)n(Cc2ccccc2)c2ccccc12	6.5	-5.4	-0.3	6.5	0.5	-3.2
O=C(NC(=S)NNC(=O)c1ccccc1O)c1ccc([N+](=O)[O-])cc1	-0.6	-15.2	11.2	17.3	7.2	-11.9
Cc1ccc(NC(=O)/C(C#N)=N/Nc2ccc(C(=O)O)cc2)c(C)c1	-3.5	-11.2	0.6	27.0	-0.6	7.0
